Test results: PMC5161665 (Nature, 2016)
Peptide text beside a SMILES is read from it. * marks the point of attachment. Cbz = O=C(OCc1ccccc1)*

Key:
T. cruzi epimastigotes = experiment: microbe, parasite or virus in culture; format: cell-based, Trypanosoma cruzi; settings: for inhibition of T. cruzi epimastigote proliferation, potency: wild type epimastigotes
[1] = target: T1, PSMB4^I29M T. cruzi proteasome (Trypanosoma cruzi, UniProt Q4CU77+Q4D8U7, I29M); experiment: Proteasome proteolytic activities, PSMB4^I29M T. cruzi proteasome; format: biochemical; settings: mean ± s.e.m., n=3
T1 sequence (Q4CU77 1-206 I29M): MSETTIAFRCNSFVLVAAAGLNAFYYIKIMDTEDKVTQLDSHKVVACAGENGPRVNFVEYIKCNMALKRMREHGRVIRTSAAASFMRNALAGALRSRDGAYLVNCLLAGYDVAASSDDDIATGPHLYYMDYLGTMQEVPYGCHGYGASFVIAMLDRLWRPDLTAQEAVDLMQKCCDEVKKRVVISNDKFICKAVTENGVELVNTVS
T1 sequence (Q4D8U7 111-311): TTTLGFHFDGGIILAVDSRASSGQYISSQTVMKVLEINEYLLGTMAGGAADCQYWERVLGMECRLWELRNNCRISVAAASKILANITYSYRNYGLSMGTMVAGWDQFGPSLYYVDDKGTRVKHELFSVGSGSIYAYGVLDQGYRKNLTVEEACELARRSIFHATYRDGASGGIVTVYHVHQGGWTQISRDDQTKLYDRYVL

[2] = system: ubiquitylated proteins in T. cruzi epimastigotes; experiment: Accumulation of ubiquitylated proteins in T. cruzi epimastigotes; format: cell-based; settings: Trypanosoma cruzi, read-out: ubiquitylation EC50, T. cruzi epimastigotes
Summary of the method: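 T. cruzi epimastigotes were seeded at 1 × 10^7 cells/well in LIT medium and exposed to DMSO (0.2%) or a range of test compound concentrations for 2–12 h at 27 °C. Cells were pelleted, washed twice in PBS, and lysed for 20 min on ice in Tris pH 7.4/NaCl/1% CHAPS buffer with protease inhibitors and N-ethylmaleimide. Lysates were cleared at 21,000 g, 30 min, 4 °C.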

T. brucei (GVR35-VSL2) = experiment: Mouse model of stage II HAT; format: in vivo, Trypanosoma brucei; settings: single ip dose 40 mg/kg

| Compound | inhibition of T. cruzi epimastigote proliferation, potency (T. cruzi epimastigotes) | EC50 (T. cruzi epimastigotes; Trypanosoma cruzi, read-out: growth inhibition EC50 on T. cruzi epimastigotes) | IC50 ([1]; IC50 caspase, caspase-like activity) | IC50 ([1]; IC50 chymotrypsin, chymotrypsin-like activity) | IC50 ([1]; IC50 trypsin, trypsin-like activity) | EC50 [2] | parasite clearance / recrudescence (T. brucei (GVR35-VSL2)) | parasites in the brain (T. brucei (GVR35-VSL2); ex vivo brain imaging) |
| --- | --- | --- | --- | --- | --- | --- | --- | --- |
| CC(C)C[C@@H](C=O)NC(=O)[C@H](CC(C)C)NC(=O)[C@H](CC(C)C)NC(=O)OCc1ccccc1 [MG132] (Cbz-Leu-Leu-Leu-aldehyde) | sub-micromolar potency | – | – | – | – | – | – | – |
| CC(C)C[C@H](NC(=O)[C@H](Cc1ccccc1)NC(=O)c1cnccn1)B(O)O [bortezomib] | sub-micromolar potency | 160 nM | 540 ± 12 nM | 260 ± 40 nM | 1600 ± 58 nM | 62 nM | – | – |
| CC(=O)NCC(=O)O.CC(=O)NCC(=O)O.N=C(N)c1ccc(N=NNc2ccc(C(=N)N)cc2)cc1 [diminazene aceturate] | – | – | – | – | – | – | did not prevent parasite recrudescence 21 days later | parasites were clearly detected in the brains |
